High-throughput results deposited in PubChem by several laboratories.
PREPL inh: human PREPL enzyme inhibition; Q4J6C6; recombinant PREPL, fluorescence polarization activity-based probe; inhibition, % at 5.96 µM; actives 0.68% (n = 320,000); AID 2751; in the data active = inhibition above about 43%;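 also: 0% = enzyme with DMSO and 100% = wells lacking enzyme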
pPAFAH FP inh: inhibitors of human plasma PAF acetylhydrolase (pPAFAH). Q13093. recombinant pPAFAH, FP-rhodamine probe fluorescence polarization. inhibition, % at 3.39 µM. actives 1.5% (n = 330,000). AID 463082;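 active = inhibition above the mean inhibition across the screen plus 3 SD, cut at about 25% in these data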;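 also: inhibitors block binding of the rhodamine activity-based probe so polarization drops; 0% = enzyme with DMSO and 100% = wells lacking pPAFAH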
PAFAH1B3 FP inh: blocks human PAF acetylhydrolase 1B catalytic subunit 3; Q15102; recombinant PAFAH1B3, FP-rhodamine probe, fluorescence polarization; inhibition, % at 3.39 µM; actives 0.28% (n = 340,000); AID 492972;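 active = inhibition above the screen-wide average of all tested compounds plus 3 SD, cut at about 25% in these data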;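 also: 0% = enzyme with DMSO only and 100% = wells lacking PAFAH1B3 protein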
PAFAH1B2 FP inh: inhibitors of human PAFAH1B2; P68402; recombinant PAFAH1B2, FP-rhodamine activity probe, fluorescence polarization; inhibition, % at 3.39 µM; actives 1.2% (n = 340,000);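 active = inhibition above the mean of all tested compounds plus 3 SD, cut at about 24% in these data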;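 also: 0% = enzyme with DMSO and 100% = wells lacking PAFAH1B2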
Apaf-1 inh: human Apaf-1 inhibition | O14727 | reconstituted apoptosome caspase-3 activity, DEVD-Rh110 fluorescence | inhibition, % at 20 µM | actives 0.71% (n = 330,000) | AID 489030; active = inhibition of at least 40% at 20 µM;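 also: plate controls were DMSO wells for no effect and DEVD-CHO caspase inhibitor wells for full effect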
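System: Apoptosome proteins | Medium: Hepes pH 7.5 with detergent and BSA | Also added: Cytochrome c trigger plus (Z-DEVD)2-Rh110 caspase-3 substrate | Incubation: 30 min compound preincubation, 50 min activation, room temperature | Detection: Rhodamine 110 fluorescence at Ex 480/Em 540 nm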
PAFAH2 inh: inhibitors of human PAFAH2 | actives 0.99% (n = 340,000) | recombinant PAFAH2, FP-rhodamine activity probe, fluorescence polarization | inhibition, % at 3.39 µM | Q99487 | AID 492956;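 active = inhibition above the mean over all tested compounds plus 3 SD, cut at about 30% in these data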;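 also: inhibitors block probe labeling of enzyme so polarization drops; 0% = enzyme with DMSO and 100% = wells lacking PAFAH2 protein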
Active calls of the source: *; nt = no result given. An excerpt weighted towards active compounds, which were near 3.5% of everything screened.

SMILES	PREPL inh	pPAFAH FP inh	PAFAH1B3 FP inh	PAFAH1B2 FP inh	Apaf-1 inh	PAFAH2 inh
Cc1ccc(S(=O)(=O)C2(C(=O)N3CCN(c4ccccc4F)CC3)CC2)cc1	-45	-1	0	1	3	-3
O=C(OCCOc1ccc(Br)cc1)c1ccc(Cl)nc1	-17	1	9	26*	11	2
CC(=O)NC(CC(=O)OC(C)C(=O)Nc1ccc(Cl)cn1)c1ccccc1 (centres undefined)	-1	1	0	0	0	6
COC(=O)c1ccc(NC(=O)CN2CCN(CCO)CC2)cc1	5	6	5	-6	1	1
O=C(c1cc2cc([N+](=O)[O-])ccc2s1)N1CCCCC1	1	7	10	6	4	2
Cc1ccc(NS(=O)(=O)c2ccc3c(c2)oc(=O)n3C)cc1C	4	16	14	13	9	24
Cc1ccc(S(=O)(=O)c2nc(S(C)(=O)=O)sc2N2CC(C)OC(C)C2)cc1 (centres undefined)	-4	1	4	2	4	-3
CCN(CC)S(=O)(=O)c1cccc(NC(=O)COC(=O)c2cc(=O)c3ccccc3o2)c1	9	17	8	7	0	3
CC(=O)c1ccc(-c2ccc(C(=O)N3CCCc4ccccc43)o2)cc1	-10	2	-7	2	1	0
COc1cc2c3nc4n(c(=O)c3n(CC(=O)N3CCCC3)c2cc1OC)CCS4	nt	nt	10	2	nt	4
CCOC(=O)C1=C(C)NC(C)=C(C(=O)OC)C1c1cccc(Cl)c1Cl (centres undefined)	20	2	-7	-1	5	1
N=c1n(CCN2CCCCC2)c2ccccc2n1CC(O)c1cccc(Br)c1 (centres undefined)	41	5	-6	-10	1	2
O=C(Cc1ccc(Br)cc1)NCCc1ccc(Cl)cc1Cl	-18	0	-2	27*	10	-4
Cc1ccc(NS(=O)(=O)c2cccc(C(=O)Nc3cc(C)on3)c2)cc1	0	33*	3	3	-6	-5
CCOC(=O)c1ccc(Nc2ncccc2[N+](=O)[O-])cc1	7	11	2	1	-11	1
c1ccc(OCc2nn3c(Cn4cnc5ccccc54)nnc3s2)cc1	-5	5	3	27*	-6	4
O=C(O)c1oc2ccccc2c1CSc1ccc(Cl)cc1	6	2	4	29*	9	-1
Cc1ccc(O)c(NC(=S)NC(=O)/C=C/c2ccco2)c1	7	25*	7	2	3	-5
CCCOc1ccccc1OCC(=O)N1CCN(S(=O)(=O)c2ccc(Cl)cc2)CC1	-4	2	-1	25*	10	-4
CCOC(=O)C1CCN(C(=O)c2cc3cc4cc(OC)ccc4nc3o2)CC1	-3	29*	-3	1	4	5
CCn1c(=O)c2c(n3cnnc13)-c1ccccc1CC21CCCCC1	2	4	7	26*	12	0
Cc1cccc(NC(=O)Cn2cnc3ccc(S(=O)(=O)N4CCC(C)CC4)cc3c2=O)n1	-4	1	1	24*	7	-1
O=C(CSc1ccccc1)NC(=O)NCc1ccccc1	-2	6	2	32*	-10	5
Cc1cc(C)c2nc(NNC(=O)c3ccc(S(=O)(=O)N4CCCC(C)C4)cc3)sc2c1 (centres undefined)	-2	29*	6	3	10	-2
O=C(N1CCN(c2ncccn2)CC1)C12CC3CC(CC(C3)C1)C2	12	-3	15	15	2	20
SMILES	PREPL inh	pPAFAH FP inh	PAFAH1B3 FP inh	PAFAH1B2 FP inh	Apaf-1 inh	PAFAH2 inh
O=C(NC1CCN(S(=O)(=O)c2ccc(F)cc2)CC1)c1ccc(F)cc1	3	3	2	3	3	0
CSC[C@H](NC(=O)COc1cc2c(c3oc(=O)cc(C)c13)CCC(C)(C)O2)C(=O)O	2	12	4	9	-6	1
Cc1cc(-c2ccc(S(=O)(=O)N3CCN(c4ccccc4F)CC3)s2)on1	-65	1	8	0	9	3
COc1ccc2sc(-c3ccccc3OC)c(-c3ccc(OC)c(F)c3)c2c1	2	2	-2	-1	-7	1
Oc1ccc(N=Cc2ccc(O)c(O)c2)cc1	17	34*	34*	13	75*	18
O=C(/C=C/c1ccccc1Cl)N(Cc1ccc(Cl)cc1)C1CCS(=O)(=O)C1 (centres undefined)	-42	3	6	2	17	2
Cc1cccc(OCCC(=O)OCC(=O)Nc2c(C)nn(-c3ccccc3)c2C)c1	9	29*	3	1	9	3
CC1CCN(S(=O)(=O)c2ccc(NC(=O)c3ccncc3)cc2)CC1	5	-1	14	29*	24	-3
O=C(C1CCN(c2ccc(N3CCOCC3)nn2)CC1)N1CCN(c2ccc(F)cc2)CC1	65*	11	-5	2	-7	-12
CN(CC(=O)Nc1ccccc1Cl)C(=O)COC(=O)/C=C/c1cccs1	-4	3	7	1	-6	3
O=C(NCC1CCCO1)Nc1cc(Cl)cc(Cl)c1 (centres undefined)	1	-1	0	-5	-1	1
O=C(Cc1ccc(NS(=O)(=O)c2ccc(Cl)c(Cl)c2)cc1)NCCN1CCOCC1	nt	nt	-2	8	0	1
CCN1CC(C)(C)N(C(=O)c2ccccc2)CC1(C)C	nt	nt	7	2	nt	-2
CCOC(=O)C1=C(C)NC(=O)NC1c1ccc(OC(=O)c2ccco2)c(OC)c1 (centres undefined)	67*	5	-1	-2	-23	-5
Cc1ccc(NS(=O)(=O)c2ccc3c(c2)oc(=O)n3C)cc1F	1	31*	1	5	7	8
COC(=O)c1ccc(COc2ncnc3ccccc23)o1	-7	-2	6	0	-3	-10
Cc1cc(NC(=O)CSc2nc3ccccc3c(=O)n2C2CCCC2)no1	7	30*	2	0	0	-2
Cc1cccc(OCC(=O)N/N=C/C=C/c2ccco2)c1	0	30*	-3	0	20	5
O=C(N=Nc1c(O)[nH]c2ccc(F)cc12)C1COc2ccccc2O1 (centres undefined)	-2	8	-1	-1	-14	-7
Cc1csc(NC(=O)c2c(-c3c(F)cccc3Cl)noc2C)n1	8	33*	-4	5	-11	-3
